The values below come from PMC7723353 (Revista do Instituto de Medicina Tropical de São Paulo, 2020).

Data set [1] is described as follows: Cytotoxicity by MTT assay in Vero cells. The class given is cell-based. Conditions: African green monkey, Vero cells (African green monkey kidney). The method in brief:
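Vero cells at 2.7 × 10^5 cells/mL in MEM with 5% FBS, held 24 h at 37 °C, 5% CO2. Medium replaced by two-fold serial dilutions of test compound from DMSO stocks, or DMSO; medium-only cell controls. Incubation 4 days at 37 °C, then MTT (5 mg/mL solution) for 4 h. Formazan dissolved in DMSO, absorbance read at 540 nm. CC50 from % viability by regression.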

Data set [2] concerns Zika virus (clinical isolate, IMT17). Put plainly: Anti-ZIKV viral plaque reduction assay in Vero cells. In kind it is cell-based. Particulars: for EC50: 96 h, read-out: Anti-ZIKV activity EC50; for Selectivity index (SI): ratio between cytotoxicity and antiviral activity (CC50/EC50), Vero cells. The method in brief: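 ZIKV clinical isolate IMT17 on Vero cells (1.5 × 10^5 cells/well, grown 24 h). Infection at 100 PFU/well for 1 h at 37 °C, 5% CO2, then PBS (pH 7.0) wash. Test compound at several concentrations in 2X MEM, 2% FBS, 50% high-viscosity CMC overlay. Ribavirin positive control; medium and DMSO controls. After 4 days, crystal violet stain; plaque counts give % inhibition, EC50 by non-linear regression; SI = CC50/EC50.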

In general, CC50 refers to the concentration that lowers cell viability or growth by half. The EC50 is the concentration giving half of the maximal effect. `NC(=O)c1ncn([C@@H]2O[C@H](CO)[C@@H](O)[C@H]2O)n1` [Ribavirin, reference compound]: the CC50 at 4 days in data set [1] is 2590 µM. For the same compound, the EC50 in data set [2] (Zika virus, Vero) was determined as 98.5 ± 6.46 µM. Also, in data set [2], the “Selectivity index (SI)” value is recorded as 26.25.

The EC90 is the concentration at which the effect reaches the 90% level. For `CC(C)c1cc2c(cc1O)[C@@]1(C)CCC[C@@](C)(C=O)[C@@H]1CC2` [Compound 8, 18-oxoferruginol], in data set [1], the midpoint of cytotoxicity, the CC50 at 4 days, lay at 35.1 ± 5.2 µM. Besides, in data set [2] (Zika virus, Vero), it took 20.8 ± 3.75 µM to reach the 90% level (EC90) and the EC50 was determined as 2.6 ± 0.07 µM. Besides, in data set [2], the “Selectivity index (SI)” value amounted to 13.51.
